Source: PubChem (several laboratories)
aDG glyco up – activators of alpha-DG glycosylation, primary screen, uHTS, Pro5-aDG cells, AlphaScreen; alpha-DG glycosylation AlphaScreen (IIH6); 0% Pro5, 100% B10-LARGE cell signal; activation, % at 10 µM; 360,000 compounds, 0.22% hits; AID 624168, 2012;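 active = activation of at least 8% versus controls, or a plate z-score of at least 8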;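 note: Pro5 are CHO cells carrying HIG-tagged alpha-DG that lacks glycosylation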
GASC-1 inh – inhibitors of GASC-1 histone demethylase, primary screen, biochemical, fluorescence, DELFIA europium; Lysine-specific demethylase 4C (Homo sapiens), Q9H3R0; GST-JMJD2C(1-420) H3K9me3 demethylation; inhibition, % at 2.35 µM; 330,000 compounds, 0.069% hits; AID 2099, 2009;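 active = more than half of a compound's replicate wells show inhibition beyond 50%, single wells judged on their own value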;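 note: signal counts dimethyl H3K9 product captured on neutravidin plate; 0% = median of DMSO wells and 100% = 0.3 times that DMSO median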
Target sequence (Q9H3R0 1-420 limits assumed): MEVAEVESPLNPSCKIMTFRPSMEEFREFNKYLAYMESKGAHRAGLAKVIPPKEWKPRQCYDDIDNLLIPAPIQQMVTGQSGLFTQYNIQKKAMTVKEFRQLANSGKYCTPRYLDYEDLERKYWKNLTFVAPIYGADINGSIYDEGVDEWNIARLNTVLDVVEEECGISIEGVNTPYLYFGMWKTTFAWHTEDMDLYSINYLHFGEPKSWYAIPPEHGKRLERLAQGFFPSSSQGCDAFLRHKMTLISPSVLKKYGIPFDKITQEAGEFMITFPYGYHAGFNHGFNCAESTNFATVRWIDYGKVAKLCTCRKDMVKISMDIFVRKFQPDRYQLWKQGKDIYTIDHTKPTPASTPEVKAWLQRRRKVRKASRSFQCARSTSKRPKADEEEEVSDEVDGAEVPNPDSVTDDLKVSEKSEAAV
NPR1 activator – GC-A stimulated cGMP production enhancers – HEK293 GC-A cells, cGMP TR-FRET, EC30 ANP, primary screen; 0% at EC30 ANP, 100% saturating ANP; activation, % at 10 µM; AID 1671463, 2021; Atrial natriuretic peptide receptor 1 (Homo sapiens), P16066; 370,000 compounds, 0.14% hits; in the data active = activation above about 40%
Lipid droplet – inhibitors of hepatocyte lipid droplet formation, primary screen, imaging, high-throughput imaging, BODIPY stain; AML12 mouse hepatocytes, oleate lipid droplets; inhibition, % at 6.5 µM; 240,000 compounds, 0.4% hits; AID 1656, 2009;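 active = lipid droplet intensity inhibited by at least 50%, with more than 500 cells counted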
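Assay system: AML12 mouse liver cells | Compound dosing: One dose, 6.5 µM compound | Read-out basis: Droplet intensity reduction, % inhibition | Measured by: Fluorescence imaging, 20x objective, two fields per well | Schedule: Overnight treatment with compound plus oleate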
GC-B act – human GC-B receptor activators, primary screen, HEK293 GC-B cells, cGMP TR-FRET, EC30 CNP; Atrial natriuretic peptide receptor 2 (Homo sapiens), P20594; 0% at EC30 CNP, 100% saturating CNP; activation, % at 10 µM; 370,000 compounds, 0.11% hits; AID 1920062, 2024;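 active = activation at 10 µM reaching about 35% in either raw or pattern-adjusted values, limit read from the data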
GRIN3A LBD mod – binders of NR3A ligand-binding domain, primary screen, biophysical, differential scanning fluorimetry, uHTS | NR3A LBD differential scanning fluorimetry, Tm shift; 0% = protein alone, 100% = glycine-bound protein | Tm shift relative to glycine control, % at 25 µM | 340,000 compounds, 2.5% hits | AID 1259313, 2017;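 active = melting temperature shift of at least 10% of the positive control shift, at one fixed dose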
* hit, by the source's call; i = inactive; . = not tested or not shown. The list is not random: actives were taken first. Their share in the collection is about 3%.

SMILES	aDG glyco up	GASC-1 inh	NPR1 activator	Lipid droplet	GC-B act	GRIN3A LBD mod
Cn1cccc1-c1cc(C(=O)N/N=C/c2cc(Br)ccc2O)[nH]n1	0	15	2	13	1	27*
C=CCN1C(=O)[C@@H](CC(=O)NCc2ccc(OC)c(OC)c2)[C@]2(C(=O)OC)CCCCC=C12	.	.	-2	.	-4	.
CN1CCN(c2nc(C#N)cc(-c3ccccc3)n2)CC1	0	-2	-1	.	-4	11*
COc1ccc2[nH]c(C)c(CCNC(=S)Nc3cc(C)cc(C)c3)c2c1	0	-1	-4	-25	-20	0
CCCCNC(=O)C1=C(N)C(C(=O)Nc2ccc(C)c(S(=O)(=O)N3CCCCC3)c2)SC1=Nc1ccc(C)cc1C (stereo not drawn)	0	4	1	4	1	24*
O=C(CSc1nnc(SCc2ccc(Cl)cc2)s1)N/N=C/c1c[nH]c2ccccc12	0	-3	-6	-4	-9	24*
COc1ccc(C(C)C)cc1S(=O)(=O)N1CCC(C(=O)NCC2CCCO2)CC1 (stereo not drawn)	0	-5	-1	2	2	11*
COc1ccc(N2C(=O)C3C(C2=O)C3(c2ccccc2)c2ccccc2)cc1 (stereo not drawn)	0	-5	1	-21	-1	4
Cc1c(Br)cccc1NC(=O)C1(C)CCN1C(C)C (stereo not drawn)	0	.	-2	.	-1	.
CC(C)CC(=O)NC(=S)Nc1nc(-c2ccccc2)cs1	0	20	2	-12	-4	-2
O=C(NCc1n[nH]c(=S)n1-c1cccc(Cl)c1)c1ccc(S(=O)(=O)N2CCCCC2)cc1	0	84*	0	28	1	1
CC(=O)Nc1ccc(CNc2ncnc3ccc(-c4c(C)noc4C)cc23)cc1	0	7	30	.	41*	3
Cc1cc(C)cc(NC(=O)Nc2ccc(-n3ccc(C(F)(F)F)n3)cc2)c1	1	0	-4	-14	0	17*
Cc1cccc(OC(=O)c2sc(Cl)nc2C)c1	0	2	56*	-3	6	-3
O=S(=O)(c1ccccc1)N1CCN(C(=S)Nc2ccc(F)cc2)CC1	0	-19	-1	5	2	-1
CC(=O)OCC(=O)C1(O)CCC2C3CCC4=CC(=O)CCC4(C)C3(F)C(O)CC21C (stereo not drawn)	-1	.	-1	.	-1	1
COC(=O)[C@]12C[C@H](CC(=O)NCc3ccc(C)o3)C(=O)N(CCc3ccc(OC)c(OC)c3)C1=C[C@H](COCc1ccccc1)O[C@@H]2C	.	.	3	.	2	.
CCCOc1ccc(-c2cc(C(C)=O)c3n(c2=O)CCC3)cc1	.	.	-2	.	-2	.
COc1ccc2c(n1)Sc1nc3ccccc3nc1N2	0	4	13	1	12	34*
S=C(NCc1ccco1)Nc1ccc(Cl)c(Cl)c1	0	26	4	.	2	11*
CC(=O)Nc1cccc(Oc2ncnc3scc(-c4ccc(C)cc4)c23)c1	0	-3	55*	4	58*	-34
O=C(C1CCCO1)N1N=C(c2ccc(Br)cc2)CC1c1ccco1 (stereo not drawn)	0	4	3	4	1	16*
COc1cc(NC(=O)CN2CCN(C(=O)c3ccco3)CC2)c(C)cc1[N+](=O)[O-]	0	.	-5	.	-4	.
CN(C)c1ccc(/C=N/N2C(=S)SC(C)(C)C2N(O)C(=O)Nc2ccc([N+](=O)[O-])cc2)cc1 (stereo not drawn)	0	10	-4	.	-4	11*
Cn1c(SCCc2ccccc2)nnc1-c1ccco1	.	.	7	.	6	.
O=c1nc(-c2ccccc2)c2ccccc2[nH]1	0	-4	-2	1	-1	12*
